Data published in ChEMBL document CHEMBL4152234, “Aminobenzothiazole derivatives stabilize the thermolabile p53 cancer mutant Y220C and show anticancer activity in p53-Y220C cell lines” (Eur J Med Chem, 2018).

Tests used:
[1] = test system: Cellular tumor antigen p53 (Homo sapiens), P04637 [Y220C]; experiment: Activation of p53 Y220C mutant in human NUGC3 cells assessed as change in ATM mRNA level at 60 uM after 18 hrs by RT-PCR method relative to control; assay type: cell-based
In short: (§1)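 p53 signalling qPCR array covering 84 genes. Cells were exposed for 18 h, with 0.5% DMSO in both compound and control samples. Total RNA was extracted and purified. Fold-changes were calculated by ΔΔCt using β2-microglobulin (B2M) as the housekeeping gene. Two independent biological replicates were run per cell line.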

[2] = test system: Cellular tumor antigen p53 (Homo sapiens), P04637 [Y220C]; experiment: Activation of p53 Y220C mutant in human NUGC3 cells assessed as change in CCNB1 mRNA level at 60 uM after 18 hrs by RT-PCR method relative to control; assay type: cell-based; in short: as §1
[3] = target: T1, Cellular tumor antigen p53 (Homo sapiens, UniProt P04637); experiment: Activation of p53 in human NUGC4 cells assessed as change in JUN mRNA level at 60 uM after 18 hrs by RT-PCR method relative to control; assay type: cell-based; conditions: read-out: FC
In short: (§2)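 p53 signaling qPCR array of 84 p53-pathway genes. Cells were treated in 6-well plates for 18 h with 0.5% DMSO in compound and control samples. Total RNA was extracted and fold-changes were obtained by the ΔΔCt method against untreated control, with β2-microglobulin (B2M) as housekeeping gene. Two independent biological replicates per cell line.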

[4] = test system: Cellular tumor antigen p53 (Homo sapiens), P04637 [Y220C]; experiment: Activation of p53 Y220C mutant in human NUGC3 cells assessed as change in DNMT1 mRNA level at 60 uM after 18 hrs by RT-PCR method relative to control; assay type: cell-based; in short: as §1
[5] = Solubility of the compound in water; assay type: physicochemical; conditions: buffer
[6] = target: T1, Cellular tumor antigen p53; experiment: Activation of p53 in human NUGC4 cells assessed as change in TP53 mRNA level at 60 uM after 18 hrs by RT-PCR method relative to control; assay type: cell-based; conditions: read-out: FC
[7] = test system: Cellular tumor antigen p53 (Homo sapiens), P04637 [Y220C]; experiment: Activation of p53 Y220C mutant in human NUGC3 cells assessed as change in CCNG1 mRNA level at 60 uM after 18 hrs by RT-PCR method relative to control; assay type: cell-based; in short: as §1
[8] = test system: Cellular tumor antigen p53 (Homo sapiens), P04637 [Y220C]; experiment: Activation of p53 Y220C mutant in human NUGC3 cells assessed as change in BRCA1 mRNA level at 60 uM after 18 hrs by RT-PCR method relative to control; assay type: cell-based; in short: as §1
[9] = test system: Cellular tumor antigen p53 (Homo sapiens), P04637 [Y220C]; experiment: Activation of p53 Y220C mutant in human NUGC3 cells assessed as change in PIDD1 mRNA level at 60 uM after 18 hrs by RT-PCR method relative to control; assay type: cell-based
In short: (§3)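 p53 signalling qPCR array covering 84 p53 pathway genes. Cells were exposed for 18 h, and compound and control wells both held 0.5% DMSO. Total RNA was extracted and purified. Fold-changes were calculated by the ΔΔCt method against the untreated sample, with β2-microglobulin (B2M) as the housekeeping gene. Each cell line was run in two independent biological replicates.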

[10] = target: T1, Cellular tumor antigen p53; experiment: Activation of p53 in human NUGC4 cells assessed as change in E2F3 mRNA level at 60 uM after 18 hrs by RT-PCR method relative to control; assay type: cell-based; conditions: read-out: FC; in short: as §2
[11] = target: T1, Cellular tumor antigen p53; experiment: Activation of p53 in human NUGC4 cells assessed as change in SESN2 mRNA level at 60 uM after 18 hrs by RT-PCR method relative to control; assay type: cell-based; conditions: read-out: FC
[12] = target: T1, Cellular tumor antigen p53; experiment: Activation of p53 in human NUGC4 cells assessed as change in PTEN mRNA level at 60 uM after 18 hrs by RT-PCR method relative to control; assay type: cell-based; conditions: read-out: FC
[13] = target: T1, Cellular tumor antigen p53; experiment: Activation of p53 in human NUGC4 cells assessed as change in CDKN1A mRNA level at 60 uM after 18 hrs by RT-PCR method relative to control; assay type: cell-based; conditions: read-out: FC; in short: as §2
[14] = target: T1, Cellular tumor antigen p53; experiment: Activation of p53 in human NUGC4 cells assessed as change in XRCC5 mRNA level at 60 uM after 18 hrs by RT-PCR method relative to control; assay type: cell-based; conditions: read-out: FC
[15] = test system: Cellular tumor antigen p53 (Homo sapiens), P04637 [Y220C]; experiment: Activation of p53 Y220C mutant in human NUGC3 cells assessed as change in SIRT1 mRNA level at 60 uM after 18 hrs by RT-PCR method relative to control; assay type: cell-based; in short: as §3
[16] = test system: Cellular tumor antigen p53 (Homo sapiens), P04637 [Y220C]; experiment: Activation of p53 Y220C mutant in human NUGC3 cells assessed as change in HDAC1 mRNA level at 60 uM after 18 hrs by RT-PCR method relative to control; assay type: cell-based; in short: as §1
[17] = test system: Cellular tumor antigen p53 (Homo sapiens), P04637 [Y220C]; experiment: Activation of p53 Y220C mutant in human NUGC3 cells assessed as change in MYC mRNA level at 60 uM after 18 hrs by RT-PCR method relative to control; assay type: cell-based; in short: as §3
[18] = test system: Cellular tumor antigen p53 (Homo sapiens), P04637 [Y220C]; experiment: Activation of p53 Y220C mutant in human NUGC3 cells assessed as change in BBC3 mRNA level at 60 uM after 18 hrs by RT-PCR method relative to control; assay type: cell-based; in short: as §1
[19] = target: T1, Cellular tumor antigen p53; experiment: Activation of p53 in human NUGC4 cells assessed as change in CCNH mRNA level at 60 uM after 18 hrs by RT-PCR method relative to control; assay type: cell-based; conditions: read-out: FC; in short: as §2
[20] = target: T1, Cellular tumor antigen p53; experiment: Activation of p53 in human NUGC4 cells assessed as change in TNFRSF10B mRNA level at 60 uM after 18 hrs by RT-PCR method relative to control; assay type: cell-based; conditions: read-out: FC
[21] = target: T1, Cellular tumor antigen p53; experiment: Activation of p53 in human NUGC4 cells assessed as change in CCNG1 mRNA level at 60 uM after 18 hrs by RT-PCR method relative to control; assay type: cell-based; conditions: read-out: FC; in short: as §2
[22] = target: T1, Cellular tumor antigen p53; experiment: Activation of p53 in human NUGC4 cells assessed as change in BBC3 mRNA level at 60 uM after 18 hrs by RT-PCR method relative to control; assay type: cell-based; conditions: read-out: FC; in short: as §3
[23] = test system: Cellular tumor antigen p53 (Homo sapiens), P04637 [Y220C]; experiment: Activation of p53 Y220C mutant in human NUGC3 cells assessed as change in BCL2 mRNA level at 60 uM after 18 hrs by RT-PCR method relative to control; assay type: cell-based; in short: as §1
[24] = target: T1, Cellular tumor antigen p53; experiment: Activation of p53 in human NUGC4 cells assessed as change in FADD mRNA level at 60 uM after 18 hrs by RT-PCR method relative to control; assay type: cell-based; conditions: read-out: FC; in short: as §2
[25] = target: T1, Cellular tumor antigen p53; experiment: Activation of p53 in human NUGC4 cells assessed as change in EI24 mRNA level at 60 uM after 18 hrs by RT-PCR method relative to control; assay type: cell-based; conditions: read-out: FC; in short: as §2
[26] = test system: Cellular tumor antigen p53 (Homo sapiens), P04637 [Y220C]; experiment: Activation of p53 Y220C mutant in human NUGC3 cells assessed as change in TP63 mRNA level at 60 uM after 18 hrs by RT-PCR method relative to control; assay type: cell-based; in short: as §3
[27] = test system: Cellular tumor antigen p53 (Homo sapiens), P04637 [Y220C]; experiment: Activation of p53 Y220C mutant in human NUGC3 cells assessed as change in PCNA mRNA level at 60 uM after 18 hrs by RT-PCR method relative to control; assay type: cell-based; in short: as §3
[28] = target: T1, Cellular tumor antigen p53; experiment: Activation of p53 in human NUGC4 cells assessed as change in MCL1 mRNA level at 60 uM after 18 hrs by RT-PCR method relative to control; assay type: cell-based; conditions: read-out: FC; in short: as §2
[29] = target: T1, Cellular tumor antigen p53; experiment: Activation of p53 in human NUGC4 cells assessed as change in CCNE1 mRNA level at 60 uM after 18 hrs by RT-PCR method relative to control; assay type: cell-based; conditions: read-out: FC; in short: as §2
[30] = test system: Cellular tumor antigen p53 (Homo sapiens), P04637 [Y220C]; experiment: Activation of p53 Y220C mutant in human NUGC3 cells assessed as change in HK2 mRNA level at 60 uM after 18 hrs by RT-PCR method relative to control; assay type: cell-based; in short: as §1

fold change (FC) [1]: 0.9
fold change (FC) [2]: 1.1
fold induction at 60 µM [3]: 0.7
fold change (FC) [4]: 1.2
solubility [5]: Insoluble
fold induction at 60 µM [6]: 0.8
fold change (FC) [7]: 1.2
fold change (FC) [8]: 0.6
fold change (FC) [9]: 1.2
fold induction at 60 µM [10]: 0.7
fold induction at 60 µM [11]: 1.3
fold induction at 60 µM [12]: 1
fold induction at 60 µM [13]: 1.3
fold induction at 60 µM [14]: 0.8
fold change (FC) [15]: 1.7
fold change (FC) [16]: 0.6
fold change (FC) [17]: 2.4
fold change (FC) [18]: 2.6
fold induction at 60 µM [19]: 0.9
fold induction at 60 µM [20]: 1.2
fold induction at 60 µM [21]: 1
fold induction at 60 µM [22]: 1.3
fold change (FC) [23]: 1.7
fold induction at 60 µM [24]: 0.9
fold induction at 60 µM [25]: 0.8
fold change (FC) [26]: 1.5
fold change (FC) [27]: 0.8
fold induction at 60 µM [28]: 0.8
fold induction at 60 µM [29]: 0.5
fold change (FC) [30]: 1.7
SMILES: CCNC(=O)c1c(O)c(I)c(-n2cccc2)c2sc(N(CC)CC)nc12
